Assay results: ChEMBL document CHEMBL4765231 (J Med Chem, 2016)
Values after ≈ are worked out from the molar mass of the structure shown. Active and inactive are the calls of the source. The rule behind the calls is not given here.

Key:
[1] = Solubility of compound in water; assay type: physicochemical
[2] = Inhibition of late sodium current channel (unknown origin) at 25 Hz frequency by whole cell patch clamp technique; conditions: Homo sapiens
NaV1.1 = NaV1.1 (Homo sapiens, UniProt P35498); test: Inhibition of NaV1.1 (unknown origin) expressed in cells assessed as inhibition of peak INa current at 10 uM at 25 Hz frequency by whole-cell patch clamp method relative to control; assay type: cell-based; conditions: cells expressing NaV1.1
Method in brief: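 Whole-cell manual patch clamp on non-cardiac NaV1.x channels, run at room temperature. Series resistance was compensated 90% so the command potential was reached within microseconds.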

NaV1.5 [3] = target: T1, NaV1.5 (Homo sapiens, UniProt Q14524); test: Inhibition of human NaV1.5 expressed in HEK293 cells assessed as inhibition of peak sodium current measured at frequency 3 Hz at -20 mV resting membrane potential at 3 uM by electrophysiology assay relative to control; assay type: cell-based; conditions: HEK293 cells expressing human NaV1.5
T1 sequence (Q14524 whole entry, the tested form may be a part): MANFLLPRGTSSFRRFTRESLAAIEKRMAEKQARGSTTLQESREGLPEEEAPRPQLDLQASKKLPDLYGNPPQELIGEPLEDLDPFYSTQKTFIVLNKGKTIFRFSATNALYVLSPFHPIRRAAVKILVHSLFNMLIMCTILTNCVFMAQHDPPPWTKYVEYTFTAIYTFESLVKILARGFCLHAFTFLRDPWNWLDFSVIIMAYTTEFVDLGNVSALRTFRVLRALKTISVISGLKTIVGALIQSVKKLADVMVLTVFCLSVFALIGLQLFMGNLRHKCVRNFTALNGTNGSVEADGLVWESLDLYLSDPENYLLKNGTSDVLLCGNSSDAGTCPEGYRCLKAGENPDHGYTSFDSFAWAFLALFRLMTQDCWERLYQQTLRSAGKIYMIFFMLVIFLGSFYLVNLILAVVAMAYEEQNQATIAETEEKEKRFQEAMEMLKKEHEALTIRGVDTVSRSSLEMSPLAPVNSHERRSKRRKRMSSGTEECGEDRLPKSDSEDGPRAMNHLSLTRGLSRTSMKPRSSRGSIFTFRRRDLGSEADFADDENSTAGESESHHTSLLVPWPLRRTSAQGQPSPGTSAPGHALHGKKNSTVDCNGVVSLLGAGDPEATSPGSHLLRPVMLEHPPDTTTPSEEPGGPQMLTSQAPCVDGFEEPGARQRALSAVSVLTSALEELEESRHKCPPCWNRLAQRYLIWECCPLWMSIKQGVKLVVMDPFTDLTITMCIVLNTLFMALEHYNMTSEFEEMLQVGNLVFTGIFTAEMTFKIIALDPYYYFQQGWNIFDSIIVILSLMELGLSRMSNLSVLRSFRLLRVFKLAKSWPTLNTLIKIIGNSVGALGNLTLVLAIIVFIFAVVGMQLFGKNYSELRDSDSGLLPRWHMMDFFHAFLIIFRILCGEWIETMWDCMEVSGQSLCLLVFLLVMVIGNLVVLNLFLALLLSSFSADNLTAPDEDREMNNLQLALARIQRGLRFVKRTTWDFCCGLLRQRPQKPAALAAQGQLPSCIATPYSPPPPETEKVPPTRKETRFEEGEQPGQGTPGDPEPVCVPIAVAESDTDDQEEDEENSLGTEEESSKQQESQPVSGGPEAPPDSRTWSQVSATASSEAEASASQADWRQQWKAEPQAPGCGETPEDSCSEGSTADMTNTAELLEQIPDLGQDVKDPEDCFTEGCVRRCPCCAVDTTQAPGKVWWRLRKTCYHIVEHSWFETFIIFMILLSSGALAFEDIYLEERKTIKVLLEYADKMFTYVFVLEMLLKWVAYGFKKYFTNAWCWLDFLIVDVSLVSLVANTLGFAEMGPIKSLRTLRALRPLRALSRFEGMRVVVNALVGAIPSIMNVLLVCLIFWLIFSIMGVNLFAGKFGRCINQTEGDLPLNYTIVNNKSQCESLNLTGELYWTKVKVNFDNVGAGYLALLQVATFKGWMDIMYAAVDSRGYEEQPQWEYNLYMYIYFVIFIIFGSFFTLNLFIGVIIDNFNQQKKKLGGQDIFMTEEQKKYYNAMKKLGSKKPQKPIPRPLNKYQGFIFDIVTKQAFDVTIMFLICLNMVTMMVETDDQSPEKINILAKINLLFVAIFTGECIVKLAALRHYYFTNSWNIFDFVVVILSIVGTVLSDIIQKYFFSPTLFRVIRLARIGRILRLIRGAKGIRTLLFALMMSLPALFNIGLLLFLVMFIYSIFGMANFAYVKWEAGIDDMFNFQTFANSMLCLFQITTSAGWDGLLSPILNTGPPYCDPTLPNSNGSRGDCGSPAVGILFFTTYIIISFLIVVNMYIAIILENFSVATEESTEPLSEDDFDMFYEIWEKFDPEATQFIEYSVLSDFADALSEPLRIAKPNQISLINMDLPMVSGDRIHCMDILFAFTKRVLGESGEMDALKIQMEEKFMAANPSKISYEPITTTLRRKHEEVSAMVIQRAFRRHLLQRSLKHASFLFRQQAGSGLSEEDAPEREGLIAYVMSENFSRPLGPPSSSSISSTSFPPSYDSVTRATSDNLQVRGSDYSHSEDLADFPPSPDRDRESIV

Oryctolagus cuniculus [4] = organism: Oryctolagus cuniculus; test: Cardioprotective activity in New Zealand rabbit model of LAD coronary artery occlusion-induced ischemia-reperfusion injury assessed as inhibition of ST segment elevation at 0.52 uM for 30 mins followed by induction of ischemia for 15 mins and subsequent reperfusion for 15 mins by electrocardiographic analysis; assay type: functional; set-up: scale not given: the % may be the effect or the level left; conditions: time 60 min, 1 h
[5] = Toxicity in New Zealand rabbit model of LAD coronary artery occlusion-induced ischemia-reperfusion injury assessed as effect on blood pressure at 0.28 to 0.52 uM; set-up: species or system Oryctolagus cuniculus; conditions: in vivo, dose 0.28-0.52 µM
[6] = Toxicity in New Zealand rabbit model of LAD coronary artery occlusion-induced ischemia-reperfusion injury assessed as effect on heart rate at 0.28 to 0.52 uM; set-up: species or system Oryctolagus cuniculus; conditions: in vivo, dose 0.28-0.52 µM
Oryctolagus cuniculus [7] = test: Cardioprotective activity in New Zealand rabbit model of LAD coronary artery occlusion-induced ischemia-reperfusion injury assessed as inhibition of ST segment elevation intravenously administered with compound for 30 mins followed by induction of ischemia for 15 mins and subsequent reperfusion for 15 mins by electrocardiographic analysis; assay type: functional
Oryctolagus cuniculus [8] = organism: Oryctolagus cuniculus; test: Cardioprotective activity in New Zealand White rabbit heart assessed as reversal of ATX-II induced late sodium current prolongation in change in duration of monophasic action potential at 90 percent repolarization at 1 uM by electrocardiographic analysis relative to control; assay type: functional
[9] = Metabolic stability in rat microsomes assessed as half life; assay type: ADME, Microsome
[10] = Toxicity in New Zealand rabbit model of LAD coronary artery occlusion-induced ischemia-reperfusion injury assessed as effect on ECG interval at 0.28 to 0.52 uM; set-up: species or system Oryctolagus cuniculus; conditions: in vivo, dose 0.28-0.52 µM
[11] = Metabolic stability in human microsomes assessed as half life; assay type: ADME, Microsome
Oryctolagus cuniculus [12] = organism: Oryctolagus cuniculus; test: Cardioprotective activity in New Zealand rabbit model of LAD coronary artery occlusion-induced ischemia-reperfusion injury assessed as inhibition of ST segment elevation at 0.28 uM for 30 mins followed by induction of ischemia for 15 mins and subsequent reperfusion for 15 mins by electrocardiographic analysis; assay type: functional; set-up: scale not given: the % may be the effect or the level left; conditions: time 60 min, 1 h
[13] = Metabolic stability in dog microsomes assessed as half life; assay type: ADME, Canis lupus familiaris, Microsome
[14] = Toxicity in rabbit model of left circumflex artery ligation-induced ischemia assessed as increase in VT-VF at 1 mg/kg by electrocardiographic analysis; assay type: organism-based, Oryctolagus cuniculus; conditions: in vivo
[15] = Toxicity in rabbit model of left circumflex artery ligation-induced ischemia assessed as animal death at 1 mg/kg; assay type: organism-based, Oryctolagus cuniculus; conditions: in vivo
NaV1.5 [16] = target: T1, NaV1.5; test: Inhibition of human NaV1.5 expressed in HEK293 cells assessed as inhibition of peak sodium current measured at frequency 3 Hz at -20 mV resting membrane potential at 1 uM by electrophysiology assay relative to control; assay type: cell-based; conditions: HEK293 cells expressing human NaV1.5
Homo sapiens [17] = organism: Homo sapiens; test: Inhibition of late sodium current channel (unknown origin) at 1 uM at 25 Hz frequency by whole cell patch clamp technique relative to control
[18] = Ratio of drug concentration in brain to plasma of coronary artery occlusion-induced ischemia-reperfusion injury rabbit model intravenously administered with compound for 30 mins measured by LC-MS/MS analysis; assay type: ADME, Oryctolagus cuniculus; conditions: brain and plasma, iv, read-out: BPR
Oryctolagus cuniculus [19] = organism: Oryctolagus cuniculus; test: Cardioprotective activity in New Zealand rabbit model of LAD coronary artery occlusion-induced ischemia-reperfusion injury assessed as inhibition of ST segment elevation at 12 uM for 30 mins followed by induction of ischemia for 15 mins and subsequent reperfusion for 15 mins by electrocardiographic analysis; assay type: functional; conditions: 1 h, time 60 min
Oryctolagus cuniculus [20] = organism: Oryctolagus cuniculus; test: Cardioprotective activity in New Zealand rabbit heart assessed as reversal of ATX-II induced late sodium current increase in QT interval by electrocardiographic analysis; assay type: functional
[21] = Inhibition of peak sodium current (unknown origin) by manual patch clamp method; set-up: species or system Homo sapiens
Homo sapiens [22] = organism: Homo sapiens; test: Inhibition of L-type calcium channel (unknown origin)
Oryctolagus cuniculus [23] = organism: Oryctolagus cuniculus; test: Cardioprotective activity in rabbit assessed as decrease in chemically-induced Torsades des Pointes at 14 uM by electrocardiographic analysis; assay type: functional; set-up: scale not given: the % may be the effect or the level left
Oryctolagus cuniculus [24] = organism: Oryctolagus cuniculus; test: Cardioprotective activity in New Zealand White rabbit heart assessed as reversal of ATX-II induced late sodium current prolongation in change in duration of monophasic action potential at 90 percent repolarization by electrocardiographic analysis relative to control; assay type: functional, tissue-based
[25] = target: Sodium channel protein type 1 subunit alpha (Homo sapiens, UniProt P35498); test: Inhibition of peak NaV1.1 (unknown origin) at 10 uM at 10 Hz frequency by manual patch clamp technique
Method in brief: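 Whole-cell manual patch clamp at room temperature, with series resistance compensated 90%.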

NaV1.5 [26] = target: T1, NaV1.5; test: Inhibition of human NaV1.5 expressed in HEK293 cells assessed as inhibition of peak sodium current measured at frequency 3 Hz at -120 mV resting membrane potential at 0.3 uM by electrophysiology assay relative to control; conditions: HEK293 cells expressing human NaV1.5

SMILES	IC50 [2]	inhibition at 10 µM (NaV1.1)	half-life [9]	half-life [11]	half-life [13]	inhibition (Homo sapiens [17])	other results
O=C1c2cc(-c3ccc(C(F)(F)F)cc3)ccc2OCCN1Cc1ncccn1	1080 nM	60%	211 min	348 min	371 min	–	solubility [1]: 87 µM (≈ 34.7 µg/mL); inhibition at 3 µM (NaV1.5 [3]): 27%; Activity (Oryctolagus cuniculus [4]): 88%; Activity [5]: Non-Toxic; Activity [6]: Non-Toxic; EC50 (Oryctolagus cuniculus [7]): 300 nM; Activity (Oryctolagus cuniculus [7]; time 60.0 min): Dose-dependent effect; Activity (Oryctolagus cuniculus [8]): 62%; Activity [10]: Non-Toxic; Activity (Oryctolagus cuniculus [12]): 38%
O=C(NCC1CCCCN1)c1cc(OCC(F)(F)F)ccc1OCC(F)(F)F (stereo unspecified) [FLECAINIDE]	–	–	–	–	–	–	Activity [14]: Toxic; Activity [15]: Toxic
O=C1c2cc(-c3ccc(OC(F)(F)F)c(Cl)c3)ccc2OCCN1Cc1ncccn1	770 nM	33%	338 min	393 min	–	–	inhibition at 3 µM (NaV1.5 [3]): 15%; Activity (Oryctolagus cuniculus [8]): 23%
O=C1c2cc(-c3ccc(Cl)c(F)c3)ccc2OCCN1Cc1ncccn1	1610 nM	23%	98 min	330 min	115 min	–	Activity (Oryctolagus cuniculus [8]): 58%; inhibition at 1 µM (NaV1.5 [16]): 8%
O=C1c2cc(-c3ccc(OC(F)(F)F)cc3F)ccc2OCCN1Cc1ncccn1	1280 nM	35%	308 min	241 min	156 min	–	inhibition at 3 µM (NaV1.5 [3]): 37%; Activity (Oryctolagus cuniculus [8]): 39%
Cc1noc(Cn2cnc3ccc(-c4ccc(OC(F)(F)F)cc4)cc3c2=O)n1	–	–	–	–	–	48%	Kp at 0.5 h [18]: 15
COc1ccnc(CN2CCOc3ccc(-c4ccc(OC(F)(F)F)cc4)cc3C2=O)n1	970 nM	60%	271 min	395 min	87 min	–	inhibition at 1 µM (NaV1.5 [16]): 27%
O=C1c2cc(-c3ccc(C(F)F)cc3)ccc2OCCN1Cc1ncccn1	–	–	–	–	–	17%	–
CC(=O)Nc1cc(OC(F)(F)F)ccc1-c1ccc2c(c1)C(=O)N(Cc1ncccn1)CCO2	–	–	–	–	–	4%	–
O=C1c2cc(-c3ccc(C(F)(F)F)cc3)ccc2CCN1Cc1ncccn1	2070 nM	15%	354 min	304 min	320 min	–	solubility [1]: 28 µM (≈ 10.7 µg/mL); Activity (Oryctolagus cuniculus [8]): 25%
O=C1c2cc(-c3ccc(Cl)cc3)ccc2OCCN1Cc1ncccn1	1620 nM	31%	96 min	194 min	63 min	–	inhibition at 3 µM (NaV1.5 [3]): 17%; Activity (Oryctolagus cuniculus [8]): 68%
O=C1c2cc(-c3ccccc3OC(F)(F)F)ccc2OCCN1Cc1ncccn1	–	–	–	–	–	26%	–
O=C1c2cc(-c3ccc(OC(F)F)cc3)ccc2OCCN1Cc1ncccn1	–	–	–	–	–	13%	–
CC(=O)Nc1ccnc(CN2CCOc3ccc(-c4ccc(OC(F)(F)F)cc4)cc3C2=O)n1	–	–	–	–	–	6%	–
COc1ccc(-c2ccc3c(c2)C(=O)N(Cc2ncccn2)CCO3)cc1	–	–	–	–	–	13%	–
Cc1noc(Cn2ncc3ccc(-c4ccc(OC(F)(F)F)cc4)cc3c2=O)n1	–	–	–	–	–	39%	Kp at 0.5 h [18]: 4.4
O=c1c2cc(-c3ccc(C(F)(F)F)cc3)ccc2nnn1Cc1nnc(C2CC2)o1	–	–	–	–	–	51%	EC50 (Oryctolagus cuniculus [7]): 970 nM; Kp at 0.5 h [18]: 0.86
COc1ccccc1OCC(O)CN1CCN(CC(=O)Nc2c(C)cccc2C)CC1 (stereo unspecified) [RANOLAZINE]	–	–	–	–	–	–	inhibition in vivo at 12 µM (Oryctolagus cuniculus [19]): 60%; Activity (Oryctolagus cuniculus [20]): Active; IC50 [21]: 428 µM; inhibition (Homo sapiens [22]): inactive; Activity (Oryctolagus cuniculus [23]): 60%; EC50 (Oryctolagus cuniculus [7]): 8000 nM; IC50 (Oryctolagus cuniculus [24]): 16 µM; inhibition (INH) [25]: Not Active
O=C1c2cc(-c3ccc(OC(F)(F)F)cc3)ccc2CCN1Cc1ncccn1	2310 nM	23%	150 min	395 min	157 min	–	solubility [1]: 60 µM (≈ 24 µg/mL); Activity (Oryctolagus cuniculus [8]): 6%
Nc1ccnc(CN2CCOc3ccc(-c4ccc(OC(F)(F)F)cc4)cc3C2=O)n1	2480 nM	52%	–	–	–	–	inhibition at 3 µM (NaV1.5 [3]): 37%
CS(=O)(=O)c1ccc(-c2ccc3c(c2)C(=O)N(Cc2ncccn2)CCO3)cc1	–	–	–	–	–	3%	–
O=C1c2cc(-c3ccc(OC(F)(F)F)cc3)ccc2OCCN1Cc1ncccc1F	160 nM	82%	89 min	149 min	194 min	–	inhibition at 0.3 µM (NaV1.5 [26]): 23%
O=C1c2cc(-c3ccc(OC(F)(F)F)cc3)ccc2OCCN1Cc1ccccn1	500 nM	67%	69 min	150 min	167 min	–	solubility [1]: < 1 µM
O=C1c2cc(-c3ccc(OC(F)(F)F)cc3)ccc2OCCN1CCc1ncccn1	1000 nM	67%	28 min	28 min	93 min	–	inhibition at 3 µM (NaV1.5 [3]): 13%
O=C1c2cc(-c3cccc(OC(F)(F)F)c3)ccc2OCCN1Cc1ncccn1	2030 nM	18%	294 min	297 min	43 min	–	inhibition at 3 µM (NaV1.5 [3]): 3%; Activity (Oryctolagus cuniculus [8]): 29%
O=C1c2cc(-c3ccccc3)ccc2OCCN1Cc1ncccn1	–	–	–	–	–	18%	–
O=C1c2cc(-c3cccc(C(F)(F)F)c3)ccc2OCCN1Cc1ncccn1	3030 nM	–	–	–	–	–	–
